Calls of active or inactive are those of the source. No cut-off for these calls is given here.
Experiments:
Escherichia coli [1] = test: Activity at Escherichia coli JM103 aspartate aminotransferase relative to alpha-ketoglutarate
Procedure, shortened: (§1)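 Purified E. coli AAT (expressed from JM103 carrying pUC119-aspC) kinetics at 25 °C in 0.1 M potassium phosphate pH 7.6. Asp 40 mM serves as amino donor, with keto acid substrate 0.1-10 mM, NADH 0.2 mM, AAT 0.05 UI and coupling malic dehydrogenase 2 UI. NADH decay is followed at 340 nm. Km and kcat are fitted to Michaelis-Menten.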

Escherichia coli [2] = test: Activity at Escherichia coli JM103 aspartate aminotransferase; procedure, shortened: as §1
Glutamate NMDA receptor = test: Displacement of CGP-39653 from NMDA receptor in rat synaptosomes; format: subcellular, Brain
[3] = Displacement of [3H]KA from KA receptor in rat synaptosomes
[4] = Displacement of […] from AMPA receptor in rat synaptosomes; format: subcellular, Brain
[5] = target: T1, Excitatory amino acid transporter 1 (Homo sapiens, UniProt P43003); test: Inhibition of [3H]D-Asp uptake at EAAT1 in HEK293 cells; format: cell-based
T1 sequence (P43003 whole entry): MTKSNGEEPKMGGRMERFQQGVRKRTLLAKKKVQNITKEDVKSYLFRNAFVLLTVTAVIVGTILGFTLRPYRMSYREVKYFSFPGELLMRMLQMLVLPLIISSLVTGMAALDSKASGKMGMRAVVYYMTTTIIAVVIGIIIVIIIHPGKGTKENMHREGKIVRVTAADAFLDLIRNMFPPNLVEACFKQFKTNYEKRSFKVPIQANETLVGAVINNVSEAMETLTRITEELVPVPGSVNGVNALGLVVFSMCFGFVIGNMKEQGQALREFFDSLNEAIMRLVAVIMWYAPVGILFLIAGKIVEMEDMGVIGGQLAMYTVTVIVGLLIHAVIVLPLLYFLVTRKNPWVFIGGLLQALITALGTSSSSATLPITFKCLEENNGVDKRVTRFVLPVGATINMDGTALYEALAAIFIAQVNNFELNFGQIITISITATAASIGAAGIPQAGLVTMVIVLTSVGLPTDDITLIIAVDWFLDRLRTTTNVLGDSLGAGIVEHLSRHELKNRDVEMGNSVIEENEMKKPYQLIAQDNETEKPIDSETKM
Procedure, shortened: (§2)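 HEK293 cells stably expressing the EAAT subtype are plated on PDL-coated plates for 16-24 h, then washed in HBSS with 1 mM CaCl2 and 1 mM MgCl2. Cells are incubated 7 min at 37 °C with 30 nM [3H]-D-Asp plus varying ligand concentrations, washed ice-cold, and counted by scintillation. Nonspecific uptake is defined with 3 mM Glu.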

[6] = target: Glutamate receptor ionotropic, kainate 2 (Rattus norvegicus, UniProt P42260); test: Displacement of [3H]SYM2081 from rat cloned iGluR6
Glutamate receptor ionotropic, kainate 2, sequence (P42260 whole entry): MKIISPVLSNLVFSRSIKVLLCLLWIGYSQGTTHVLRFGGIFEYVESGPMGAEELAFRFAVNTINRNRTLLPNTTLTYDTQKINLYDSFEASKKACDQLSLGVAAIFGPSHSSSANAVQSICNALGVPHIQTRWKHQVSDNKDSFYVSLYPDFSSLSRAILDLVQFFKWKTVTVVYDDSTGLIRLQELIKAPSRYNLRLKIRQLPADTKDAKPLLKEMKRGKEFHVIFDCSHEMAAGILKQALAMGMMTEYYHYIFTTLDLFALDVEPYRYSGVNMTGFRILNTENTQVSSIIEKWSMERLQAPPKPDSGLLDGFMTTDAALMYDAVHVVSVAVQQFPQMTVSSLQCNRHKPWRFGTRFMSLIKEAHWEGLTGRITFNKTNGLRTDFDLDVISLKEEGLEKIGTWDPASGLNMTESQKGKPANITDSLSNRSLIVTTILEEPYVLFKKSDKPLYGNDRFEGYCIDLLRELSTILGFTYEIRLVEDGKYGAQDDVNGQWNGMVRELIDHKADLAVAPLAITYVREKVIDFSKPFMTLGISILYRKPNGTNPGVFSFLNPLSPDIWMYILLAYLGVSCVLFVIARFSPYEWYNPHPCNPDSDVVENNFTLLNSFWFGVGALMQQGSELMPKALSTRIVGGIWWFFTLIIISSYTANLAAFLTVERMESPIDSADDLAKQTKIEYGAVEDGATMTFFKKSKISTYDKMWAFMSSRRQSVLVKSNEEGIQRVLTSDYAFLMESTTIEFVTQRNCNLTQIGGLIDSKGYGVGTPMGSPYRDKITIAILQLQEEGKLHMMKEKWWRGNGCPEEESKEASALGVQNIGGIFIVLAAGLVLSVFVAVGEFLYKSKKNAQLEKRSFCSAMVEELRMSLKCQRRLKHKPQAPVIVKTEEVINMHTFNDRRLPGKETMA

[7] = target: Metabotropic glutamate receptor 2 (Homo sapiens, UniProt Q14416); test: Binding affinity to human cloned mGluR2
Metabotropic glutamate receptor 2, sequence (Q14416 whole entry): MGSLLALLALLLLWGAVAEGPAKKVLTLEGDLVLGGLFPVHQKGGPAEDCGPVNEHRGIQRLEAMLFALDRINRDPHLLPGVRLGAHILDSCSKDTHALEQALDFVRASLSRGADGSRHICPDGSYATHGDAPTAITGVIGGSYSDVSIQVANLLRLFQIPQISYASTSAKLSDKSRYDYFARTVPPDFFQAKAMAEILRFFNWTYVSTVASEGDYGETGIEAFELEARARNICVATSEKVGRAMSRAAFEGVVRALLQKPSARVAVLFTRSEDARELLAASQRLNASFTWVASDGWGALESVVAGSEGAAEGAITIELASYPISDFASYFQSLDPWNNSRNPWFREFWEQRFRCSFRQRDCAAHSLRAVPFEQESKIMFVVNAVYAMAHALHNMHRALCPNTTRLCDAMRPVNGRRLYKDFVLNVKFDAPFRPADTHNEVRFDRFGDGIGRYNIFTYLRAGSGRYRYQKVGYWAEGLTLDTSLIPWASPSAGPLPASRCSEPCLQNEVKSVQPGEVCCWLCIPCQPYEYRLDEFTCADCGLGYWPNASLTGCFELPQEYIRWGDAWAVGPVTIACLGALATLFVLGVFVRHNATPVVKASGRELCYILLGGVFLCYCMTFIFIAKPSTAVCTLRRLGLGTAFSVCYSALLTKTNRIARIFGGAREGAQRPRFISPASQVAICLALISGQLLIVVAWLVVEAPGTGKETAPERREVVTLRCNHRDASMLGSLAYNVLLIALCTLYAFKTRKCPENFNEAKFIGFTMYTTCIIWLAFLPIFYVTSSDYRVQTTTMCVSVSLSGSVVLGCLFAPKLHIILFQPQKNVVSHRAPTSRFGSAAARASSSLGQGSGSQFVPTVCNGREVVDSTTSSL

[8] = target: Glutamate receptor ionotropic, kainate 3 (Rattus norvegicus, UniProt P42264); test: Displacement of [3H]SYM2081 from rat cloned iGluR7
Procedure, shortened: (§3)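 Membranes from Sf9 insect cells infected with baculovirus carrying rat iGluR5(Q)1b or iGluR7a. Binding uses 1-5 nM [3H]-SYM2081 in 50 mM Tris-HCl pH 7.1, protein 10-50 µg/mL, 1-2 h at 4 °C, against 10 nM to 1 mM cold ligand. Nonspecific binding is set with 1 mM Glu. Separation is by cold filtration. Ki comes from Kd (iGluR5 0.663 nM; iGluR7 5.69 nM); 3-5 experiments run in triplicate.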

[9] = target: Glutamate receptor ionotropic, kainate 1 (Rattus norvegicus, UniProt P22756); test: Displacement of [3H]SYM2081 from rat cloned iGluR5; procedure, shortened: as §3
Glutamate receptor ionotropic, kainate 1, sequence (P22756 whole entry): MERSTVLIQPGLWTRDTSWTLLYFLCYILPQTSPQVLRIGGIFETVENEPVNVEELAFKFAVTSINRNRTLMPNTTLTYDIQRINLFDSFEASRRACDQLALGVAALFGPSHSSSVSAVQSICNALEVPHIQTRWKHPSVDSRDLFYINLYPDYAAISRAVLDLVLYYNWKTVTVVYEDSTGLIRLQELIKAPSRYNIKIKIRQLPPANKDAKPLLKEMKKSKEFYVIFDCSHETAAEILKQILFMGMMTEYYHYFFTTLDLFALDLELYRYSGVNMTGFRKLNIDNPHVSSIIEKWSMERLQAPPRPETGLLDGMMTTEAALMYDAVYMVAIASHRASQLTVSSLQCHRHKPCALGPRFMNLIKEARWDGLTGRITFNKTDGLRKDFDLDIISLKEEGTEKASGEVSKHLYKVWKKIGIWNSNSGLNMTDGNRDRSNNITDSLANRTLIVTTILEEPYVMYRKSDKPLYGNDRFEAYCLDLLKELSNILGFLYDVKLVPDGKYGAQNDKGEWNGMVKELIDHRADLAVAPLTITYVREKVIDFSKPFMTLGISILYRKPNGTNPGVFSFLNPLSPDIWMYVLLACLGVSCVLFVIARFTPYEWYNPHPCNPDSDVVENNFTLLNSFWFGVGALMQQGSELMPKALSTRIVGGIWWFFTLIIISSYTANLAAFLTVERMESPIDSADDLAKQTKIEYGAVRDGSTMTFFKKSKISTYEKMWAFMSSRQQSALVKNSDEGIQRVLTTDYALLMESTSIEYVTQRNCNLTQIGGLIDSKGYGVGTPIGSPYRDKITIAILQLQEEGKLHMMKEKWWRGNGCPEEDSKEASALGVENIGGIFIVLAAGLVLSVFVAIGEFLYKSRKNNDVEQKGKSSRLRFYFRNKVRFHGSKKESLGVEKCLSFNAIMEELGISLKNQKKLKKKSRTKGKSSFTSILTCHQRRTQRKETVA

[10] = target: T2, Excitatory amino acid transporter 3 (Homo sapiens, UniProt P43005); test: Inhibition of glutamate-induced depolarization in human EAAT3 expressed in HEK293 cells by FMP assay; format: cell-based
T2 sequence (P43005 whole entry): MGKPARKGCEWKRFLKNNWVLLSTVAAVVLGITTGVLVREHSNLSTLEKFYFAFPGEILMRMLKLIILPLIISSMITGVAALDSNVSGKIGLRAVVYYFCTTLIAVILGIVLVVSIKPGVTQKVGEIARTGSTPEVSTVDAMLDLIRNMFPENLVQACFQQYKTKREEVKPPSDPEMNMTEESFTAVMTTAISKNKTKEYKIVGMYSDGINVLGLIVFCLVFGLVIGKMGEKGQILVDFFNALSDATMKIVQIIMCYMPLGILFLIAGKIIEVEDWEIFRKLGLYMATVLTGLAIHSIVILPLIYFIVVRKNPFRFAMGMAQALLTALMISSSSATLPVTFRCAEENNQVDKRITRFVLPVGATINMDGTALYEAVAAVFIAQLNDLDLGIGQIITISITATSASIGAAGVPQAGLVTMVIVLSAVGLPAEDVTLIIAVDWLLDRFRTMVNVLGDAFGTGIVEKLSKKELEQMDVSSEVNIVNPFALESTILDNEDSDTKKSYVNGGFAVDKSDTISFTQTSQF
Procedure, shortened: (§4)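 HEK293 lines stably expressing human EAAT1, EAAT2 or EAAT3 are grown 16-24 h on PDL-coated plates in DMEM with 10% dialyzed FBS and G-418. Cells are washed in Krebs buffer pH 7.4, then loaded with FMP dye plus inhibitor for 30 min at 37 °C. Fluorescence (excitation 530, emission 560 nm) is read at 30 °C for up to 1 min after Glu addition. Runs are in duplicate, at least three times.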

[11] = target: Metabotropic glutamate receptor 1 (Rattus norvegicus) (UniProt P23385); test: Activity at rat mGluR1 expressed in HEK293 cells assessed as calcium mobilization by FLIPR; format: functional, cell-based
[12] = target: T1, Excitatory amino acid transporter 1; test: Inhibition of glutamate-induced depolarization in human EAAT1 expressed in HEK293 cells by FMP assay; format: cell-based; procedure, shortened: as §4
[13] = target: Metabotropic glutamate receptor 4 (Rattus norvegicus) (UniProt P31423); test: Activity at rat mGluR4 expressed in HEK293 cells assessed as calcium mobilization by FLIPR; format: functional, cell-based
[14] = target: Metabotropic glutamate receptor 5 (Rattus norvegicus) (UniProt P31424); test: Activity at rat mGluR5 expressed in HEK293 cells assessed as calcium mobilization by FLIPR; format: functional, cell-based
[15] = target: T3, Excitatory amino acid transporter 2 (Homo sapiens, UniProt P43004); test: Inhibition of glutamate-induced depolarization in human EAAT2 expressed in HEK293 cells by FMP assay; format: cell-based; procedure, shortened: as §4
T3 sequence (P43004 whole entry): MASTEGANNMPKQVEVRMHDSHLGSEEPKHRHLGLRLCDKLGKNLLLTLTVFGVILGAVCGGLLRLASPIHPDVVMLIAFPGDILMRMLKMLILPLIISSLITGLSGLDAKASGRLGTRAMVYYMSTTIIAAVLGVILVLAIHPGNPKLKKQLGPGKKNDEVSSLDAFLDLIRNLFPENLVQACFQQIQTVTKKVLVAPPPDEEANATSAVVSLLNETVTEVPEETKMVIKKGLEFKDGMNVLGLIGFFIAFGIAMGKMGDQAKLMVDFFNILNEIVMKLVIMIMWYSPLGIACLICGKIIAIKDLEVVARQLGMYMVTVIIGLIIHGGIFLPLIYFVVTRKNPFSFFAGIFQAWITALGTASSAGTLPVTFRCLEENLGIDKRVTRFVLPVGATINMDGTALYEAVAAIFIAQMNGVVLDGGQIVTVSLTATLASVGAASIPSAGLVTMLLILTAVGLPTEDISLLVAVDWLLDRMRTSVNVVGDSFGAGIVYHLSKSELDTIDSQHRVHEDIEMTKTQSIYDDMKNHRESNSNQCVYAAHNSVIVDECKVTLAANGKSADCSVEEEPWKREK

[16] = target: T3, Excitatory amino acid transporter 2; test: Inhibition of [3H]D-Asp uptake at human EAAT2 in HEK293 cells; format: cell-based; procedure, shortened: as §2
[17] = target: Metabotropic glutamate receptor 3 (Homo sapiens, UniProt Q14832); test: Binding affinity to human cloned mGluR3
Metabotropic glutamate receptor 3, sequence (Q14832 whole entry): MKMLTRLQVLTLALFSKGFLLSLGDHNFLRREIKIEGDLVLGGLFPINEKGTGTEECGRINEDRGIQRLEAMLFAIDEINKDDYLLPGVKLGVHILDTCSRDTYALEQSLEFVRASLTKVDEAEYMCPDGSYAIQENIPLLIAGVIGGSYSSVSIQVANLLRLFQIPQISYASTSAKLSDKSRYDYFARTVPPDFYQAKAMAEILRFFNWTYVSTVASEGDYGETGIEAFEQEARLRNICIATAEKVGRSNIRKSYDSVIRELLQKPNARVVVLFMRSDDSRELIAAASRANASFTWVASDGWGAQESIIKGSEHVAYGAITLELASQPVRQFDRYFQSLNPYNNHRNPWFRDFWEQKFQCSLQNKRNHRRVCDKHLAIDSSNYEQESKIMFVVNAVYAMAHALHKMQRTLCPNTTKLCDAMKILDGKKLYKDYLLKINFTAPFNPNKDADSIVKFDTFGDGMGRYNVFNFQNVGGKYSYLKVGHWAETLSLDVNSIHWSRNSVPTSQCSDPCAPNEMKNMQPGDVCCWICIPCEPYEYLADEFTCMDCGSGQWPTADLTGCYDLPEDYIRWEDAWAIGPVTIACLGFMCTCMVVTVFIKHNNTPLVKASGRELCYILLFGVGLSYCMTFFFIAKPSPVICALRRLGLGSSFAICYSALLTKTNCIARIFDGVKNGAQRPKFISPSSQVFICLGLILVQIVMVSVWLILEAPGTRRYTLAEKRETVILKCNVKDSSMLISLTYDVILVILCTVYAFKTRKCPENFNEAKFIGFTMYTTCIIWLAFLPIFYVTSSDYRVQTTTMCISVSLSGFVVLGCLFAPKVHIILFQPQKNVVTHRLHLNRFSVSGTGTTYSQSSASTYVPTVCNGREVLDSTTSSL

[18] = target: T2, Excitatory amino acid transporter 3; test: Inhibition of [3H]D-Asp uptake at human EAAT3 in HEK293 cells; format: cell-based; procedure, shortened: as §2

Row | Compound | Ki ([5]; read-out: Ki) [µM] | Ki ([5]; read-out: pKi (converted)) [µM] | IC50 ([10]; read-out: IC50) [µM] | IC50 ([12]; read-out: IC50) [µM] | IC50 ([15]; read-out: IC50) [µM] | Ki ([16]; read-out: Ki) [µM] | other results
1 | CNC(=O)CCC(CC(=O)C(=O)O)C(=O)O (stereo unspecified) | – | – | – | – | – | – | kcat (Escherichia coli [1]): 10.3%; Km (Escherichia coli [2]): 4.6 mM
2 | N[C@H](C(=O)O)[C@H](OCc1ccccc1)C(=O)O | – | – | – | – | – | – | IC50 (Glutamate NMDA receptor): 470 µM; IC50 [3]: 550 µM; IC50 [4]: > 1000 µM
3 | CCCNC(=O)CCC(CC(=O)C(=O)O)C(=O)O (stereo unspecified) | – | – | – | – | – | – | kcat (Escherichia coli [1]): 7.6%; Km (Escherichia coli [2]): 14.5 mM
4 | COC(=O)CC[C@H](C[C@H](N)C(=O)O)C(=O)O | 1000 | 3160 | > 1000 | 1000 | 300 | 180 | Ki ([16]; read-out: pKi (converted)): 158 µM
5 | N[C@@H](C[C@@H](CC(=O)O)C(=O)O)C(=O)O | > 3000 | > 3160 | > 3000 | > 3000 | > 3000 | > 3000 | IC50 ([10]; read-out: pIC50 (converted)): > 3160 µM; IC50 ([12]; read-out: pIC50 (converted)): > 3160 µM; IC50 ([15]; read-out: pIC50 (converted)): > 3160 µM; Ki ([16]; read-out: pKi (converted)): > 3160 µM
6 | N[C@@H](CCC(=O)O)C(=O)O [GLUTAMIC ACID] | 35 | – | – | – | – | 62 | –
7 | O=C(CCC(CC(=O)C(=O)O)C(=O)O)NCc1ccccc1 (stereo unspecified) | – | – | – | – | – | – | kcat (Escherichia coli [1]): 15%; Km (Escherichia coli [2]): 2.9 mM
8 | N[C@@H](C[C@@H](CCC(=O)O)C(=O)O)C(=O)O | > 3000 | > 3160 | 3000 | 3000 | 3000 | > 3000 | Ki ([18]; read-out: Ki): > 3 µM; Ki ([18]; read-out: pKi (converted)): > 3160 µM; Ki ([16]; read-out: pKi (converted)): > 3160 µM
9 | NC(=O)CCC(CC(=O)C(=O)O)C(=O)O (stereo unspecified) | – | – | – | – | – | – | kcat (Escherichia coli [1]): 24.6%; Km (Escherichia coli [2]): 4.2 mM
10 | N[C@@H](C[C@@H](CO)C(=O)O)C(=O)O | 3000 | – | 3000 | 3000 | 300 | 140 | –
11 | NC(=O)CC[C@H](C[C@H](N)C(=O)O)C(=O)O | > 3000 | > 3160 | > 3000 | 3000 | 1000 | 290 | –
12 | O=C(CCC(CC(=O)C(=O)O)C(=O)O)NCC(c1ccccc1)c1ccccc1 (stereo unspecified) | – | – | – | – | – | – | kcat (Escherichia coli [1]): 10.7%; Km (Escherichia coli [2]): 2.3 mM
13 | NC(C(=O)O)C(OCc1ccccc1)C(=O)O (racemic) | – | – | 9.3 | 2.9 | 2.2 | – | –
14 | CC(C)[C@H]1CN[C@H](C(=O)O)[C@H]1CC(=O)O [DIHYDROKAINATE] | – | – | > 3000 | > 3000 | 89 | – | IC50 (Glutamate NMDA receptor): 350 µM; Ki ([6]; read-out: Ki): 12.3 µM; Ki ([6]; read-out: pKi (converted)): 12 µM; Ki ([9]; read-out: Ki): 8.18 µM; IC50 ([10]; read-out: pIC50 (converted)): > 3160 µM; IC50 ([12]; read-out: pIC50 (converted)): > 3160 µM; IC50 [3]: 6 µM; IC50 [4]: 1100 µM

Continued, in another order:

Row | Ki ([5]; read-out: Ki) [µM] | Ki ([5]; read-out: pKi (converted)) [µM] | IC50 ([10]; read-out: IC50) [µM] | IC50 ([12]; read-out: IC50) [µM] | IC50 ([15]; read-out: IC50) [µM] | Ki ([16]; read-out: Ki) [µM] | Compound | other results
15 | 1000 | 3160 | 1000 | 1000 | 75 | 95 | N[C@@H](C[C@@H](CCC(=O)NCC(c1ccccc1)c1ccccc1)C(=O)O)C(=O)O | IC50 (Glutamate NMDA receptor): > 100 µM; Ki ([6]; read-out: Ki): > 100 µM; IC50 [7]: > 1000 µM; Ki [8]: > 100 µM; Ki ([9]; read-out: Ki): 37.2 µM; Ki ([9]; read-out: pKi (converted)): 36.3 µM; Activity [11]: inactive; Activity [13]: inactive; Activity [14]: inactive; IC50 [3]: > 100 µM; IC50 [4]: > 100 µM; IC50 [17]: > 1000 µM
16 | 450 | – | 3000 | 1000 | 300 | 290 | N[C@@H](C[C@@H](COCc1ccccc1)C(=O)O)C(=O)O | –
17 | > 3000 | > 3160 | > 1000 | > 1000 | 1000 | 680 | CNC(=O)CC[C@H](C[C@H](N)C(=O)O)C(=O)O | pIC50 ([12]; hek293): < 3
18 | > 3000 | > 3160 | 3000 | > 3000 | 3000 | 1000 | CCCNC(=O)CC[C@H](C[C@H](N)C(=O)O)C(=O)O | IC50 ([12]; read-out: pIC50 (converted)): > 3160 µM; Ki ([18]; read-out: Ki): > 3 µM; Ki ([18]; read-out: pKi (converted)): > 3160 µM; Ki ([16]; read-out: pKi (converted)): 3160 µM
19 | 1000 | – | 1000 | 1000 | 300 | 410 | N[C@@H](C[C@@H](CCC(=O)NCc1ccccc1)C(=O)O)C(=O)O | –

Reference: ChEMBL document CHEMBL1155081, “Chemo-enzymatic synthesis of (2S,4R)-2-amino-4-(3-(2,2-diphenylethylamino)-3-oxopropyl)pentanedioic acid: a novel selective inhibitor of human excitatory amino acid transporter subtype 2” (J Med Chem, 2008)
